# Source: PubChem BioAssay (several laboratories)
# This is a sample that favours compounds with a hit; in the whole collection about 3% have one here.
# NRP1-CendR mod: modulators of CendR peptide binding to NRP-1, primary screen, biochemical, fluorescence polarization, uHTS; Neuropilin-1 (Homo sapiens), O14786; FAM-RPARPAR peptide binding to NRP-1; inhibition, % at 25 µM; actives 0.85% (n = 360,000);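 active = inhibition or corrected inhibition above about 18%, plus a signal ratio from 0.5 to 1.5, limit read from the data, passing the limit was not always enough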
# DDE Tn7 FP inh: inhibitors of Tn7 peptide binding to fibrin DD(E), primary screen, biochemical, fluorescence polarization, human fibrin, Tn7 probe. actives 0.13% (n = 370,000). AID 720508, 2013. inhibition, % at 8.3 µM. FP displacement of FITC-Tn7 peptide from fibrin DD(E); 0% = median of compound wells per plate;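 active = inhibition above the mean of compounds falling within the control limits plus 3 SD of them, cut at about 14% in these data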;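 note: 0% = plate median of compound wells and 100% = 10 µM Aha-Tn7 peptide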
# Target sequence (P02675 whole entry, looked up): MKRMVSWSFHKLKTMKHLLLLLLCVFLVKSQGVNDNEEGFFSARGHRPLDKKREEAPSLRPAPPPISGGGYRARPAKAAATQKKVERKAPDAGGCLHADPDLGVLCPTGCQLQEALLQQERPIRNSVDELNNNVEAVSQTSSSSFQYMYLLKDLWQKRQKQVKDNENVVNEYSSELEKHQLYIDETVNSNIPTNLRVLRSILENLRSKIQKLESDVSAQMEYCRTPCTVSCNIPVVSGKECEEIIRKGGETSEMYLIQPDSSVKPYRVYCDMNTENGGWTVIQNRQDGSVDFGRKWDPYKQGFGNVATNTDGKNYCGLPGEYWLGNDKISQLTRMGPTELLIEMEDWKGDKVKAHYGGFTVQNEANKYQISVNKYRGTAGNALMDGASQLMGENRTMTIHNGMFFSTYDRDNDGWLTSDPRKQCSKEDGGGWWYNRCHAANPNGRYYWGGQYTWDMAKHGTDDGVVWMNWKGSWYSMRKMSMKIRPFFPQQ
#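 Also added: labelled Tn7 tracer, 0.1 µM; Assay system: human fibrin DD(E) protein; Amount: 2 µM fibrin DD(E); Schedule: 10 min compound pre-incubation, 3 h probe incubation at room temperature; Repeats: one replicate per compound; Read-out basis: percent inhibition; Measured by: fluorescence polarization of the labelled Tn7 tracer.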
# PLC-beta3 inh: human PLC-beta3 inhibitors, primary screen, biochemical, fluorescence. inhibition, % at 12.2 µM. actives 0.18% (n = 370,000). AID 720704, 2013. 1-phosphatidylinositol 4,5-bisphosphate phosphodiesterase beta-3 (Homo sapiens), Q01970. Purified PLC-beta3, fluorogenic substrate; in the data active = inhibition above about 11%;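 note: 0% = median of compound wells on plate and 100% = full blocker control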
# KLK7 zymogen act: proKLK7 zymogen activators, primary screen, biochemical, fluorescence intensity | Kallikrein-7 (Homo sapiens), P49862 | purified proKLK7, EDANS-DABCYL substrate fluorescence; 100% is mature enzyme control, 0% vehicle | activation, % at 7 µM | actives 0.9% (n = 370,000);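 active = activation above the mean of all tested compounds plus 3 SD, computed per campaign excluding outliers beyond control limits, cut at about 13% in these data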
# Tn6 DDE FP: inhibitors of Tn6 peptide binding to fibrin DD(E), primary screen, biochemical, fluorescence polarization, human fibrin, Tn6 probe | Fibrin DD(E) TRITC-Tn6 fluorescence polarization displacement | inhibition, % at 8.3 µM | actives 0.21% (n = 370,000);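 active = inhibition above a per-campaign cutoff: mean of compounds within control limits plus 3 SD, cut at about 15% in these data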;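 note: 0% = median of all compound wells on the plate and 100% = blocking peptide control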
# PLCg1 inh: PLC-gamma1 enzyme inhibitors, primary screen, biochemical, fluorescence, purified enzyme; fluorogenic substrate; actives 0.84% (n = 370,000); 1-phosphatidylinositol 4,5-bisphosphate phosphodiesterase gamma-1 (Homo sapiens), P19174; inhibition, % at 12.2 µM
# PLCg1 ctr: PLC-gamma1 enzyme inhibitors, counter-screen for PLC-beta3 inhibitor project, biochemical, fluorescence. purified PLC-gamma1, fluorogenic substrate. inhibition, % at 12.3 µM. shares compounds with PLCg1 inh. actives 3.1% (n = 3,300)
# PLCb3 confirm: PLC-beta3 inhibitor confirmation, biochemical, fluorescence, purified enzyme; shares compounds with PLCg1 inh; fluorogenic substrate fluorescence; inhibition, % at 12.3 µM; actives 1% (n = 3,300); in the data active = inhibition above about 11%
# * hit, by the source's call; . = no result given. Cut-off read from the data, not from the text of the source, unless noted: active = inhibition above about 9.5%; inactive = the rest.
SMILES,NRP1-CendR mod,DDE Tn7 FP inh,PLC-beta3 inh,KLK7 zymogen act,Tn6 DDE FP,PLCg1 inh,PLCg1 ctr,PLCb3 confirm
COc1cccc(OCc2nnc(SCC(=O)N3c4ccccc4Sc4ccc(Cl)cc43)o2)c1,1,-4,5,0,-1,8,.,.
COc1ccc(NC(=O)CN(c2ccc(OC)c(Cl)c2)S(=O)(=O)c2ccccc2)c(OC)c1,1,-5,-4,0,-1,11*,-3,1
COCCCNC(=O)C[C@H]1C[C@@]2(C(=O)OC)C(=C[C@H](C(C)C)O[C@@H]2C2CC2)N(Cc2ccc(Cl)cc2Cl)C1=O,.,-4,5,1,5,10*,2,-8
COC(=O)[C@]12C[C@H](CC(=O)N3CCN(C(=O)C4CC4)CC3)C(=O)N(Cc3ccco3)C1=C[C@H](COCc1ccccc1)O[C@@H]2C,.,1,0,0,6,-2,.,.
CC(=O)Nc1ccc(/C=N\NC(=O)c2cccc(S(=O)(=O)N(C)C)c2)cc1,.,-2,-27,0,-4,-20,.,.
COC(=O)[C@H](C(C)C)N(CCCc1cn(Cc2ccc(C)cc2)nn1)S(=O)(=O)c1ccc(F)cc1Br,.,10,0,0,-3,-3,.,.
COc1ccc(OCc2nnc(SCC(=O)N3c4ccccc4Sc4ccc(Cl)cc43)o2)cc1,-6,4,0,0,-6,9.6*,9,4
COc1ccc(/C=N/Nc2ccc(C(F)(F)F)cc2[N+](=O)[O-])cc1O,-2,-4,7,-1,4,11*,3,3
O=C(CSc1nnc(Cc2cccs2)n1-c1ccc(Cl)cc1)Nc1ccc(OCc2ccccc2)cc1,.,8,1,0,2,0,.,.
O=C(Nc1cnn(Cc2ccc(F)cc2)c1)C(c1ccccc1)c1ccccc1,10,-2,8,0,1,10*,-5,0
CC(=O)CC[C@H]1CC[C@]2(CCCN(S(=O)(=O)c3ccccc3)C2)O1,.,-1,0,0,-5,-2,.,.
O=C(c1cccc(Cl)c1)N1CCN(c2ccc3c(c2)C2CC3CCN2C(=O)OCc2ccccc2)CC1 (configuration not stated),3,-4,5,0,-5,2,.,.
CCOC(=O)[C@]12CCCCC/C=C\1N(CCc1ccc(Cl)cc1)C(=O)[C@H]2CC(=O)N1CCN(C(=O)c2ccco2)CC1,.,3,-1,0,1,1,.,.
CN(C(=O)c1cccnc1)c1nc(-c2ccccc2)cs1,-2,0,7,0,-2,9.7*,-8,-6
O=C1C(NC(=O)N2c3ccccc3C=Cc3ccccc32)CCCCN1Cc1cccc(Cl)c1 (configuration not stated),.,-3,-1,0,-4,-5,.,.
Cc1ccc(COc2coc(CN3CCN(C(=O)c4ccco4)CC3)cc2=O)cc1,-1,2,-3,1,-11,1,.,.
O=C1CCC[C@H]2Cc3nc4cccc(Cl)c4cc3C[C@]23CCCN13,.,6,2,.,5,2,.,.
CCOc1ccc(CCNC(=O)c2cc(-c3ccccc3)c(N3CCOCC3)s2)cc1OC,.,2,-9,0,2,-6,.,.
Cc1nc([N+](=O)[O-])c(Br)n1CC(=O)c1cccc([N+](=O)[O-])c1,5,-6,6,0,-1,9.9*,9,-3
Cc1cc(NS(=O)(=O)c2ccc(NC(=O)CSc3nnc(-c4ccccn4)n3-c3ccccc3)cc2)nc(C)n1,.,1,1,0,3,-2,.,.
CCN(CC)C(=O)c1[nH]cnc1C(=O)N[C@H](C)c1ccccc1,12,2,14*,1,10,8,0,-1
O=C(CCn1c(=S)oc2ccccc21)NC1CCCCCCC1,11,2,-1,0,0,10.0*,-4,0
CCN(CC)C(=O)O[C@H]1CC[C@@]23CCCN2C(=O)CCC[C@H]3C1,.,0,2,.,8,3,.,.
COc1ccc(Cc2nnc(NC(=O)C3CC(=O)N(c4ccc(OC)cc4)C3)s2)cc1 (configuration not stated),9,7,-11,0,3,0,.,.
Cc1ccc2c(c1)c(N=Nc1cccc(C(=O)O)c1)c(O)n2C,-3,1,1,-1,2,13*,-8,-8
SMILES,NRP1-CendR mod,DDE Tn7 FP inh,PLC-beta3 inh,KLK7 zymogen act,Tn6 DDE FP,PLCg1 inh,PLCg1 ctr,PLCb3 confirm
Cc1nc([N+](=O)[O-])c(Br)n1CC(=O)c1ccc(F)cc1,-21,-2,-2,0,-3,8,.,.
Cc1ccccc1C(=O)N1CCC(C(=O)N2CCN(Cc3ccc4c(c3)OCO4)CC2)CC1,0,-5,-1,0,-15,12*,-4,1
Cc1ccc2nc(SC(C(=O)Nc3ccc(F)cc3)c3ccccc3)[nH]c2c1 (configuration not stated),-4,-7,6,0,-8,13*,-2,-8
O=C(Cn1nnc(-c2ccccc2NC(=O)C2CC2)n1)NC1CCCCC1,6,-2,3,1,-2,11*,-7,-4
CC1=C(C(=O)N(C)C)CC(CC(=O)NCC2CCCCC2)C(=O)N1CCC1=CCCCC1 (configuration not stated),-11,-4,4,0,-2,11*,-3,0
C[C@@H]1CCN(C2CC2)S(=O)(=O)c2ccc(N3CCC[C@H]3CO)cc2O1,.,8,-5,0,8,-7,.,.
CC1CCN(C(=O)CSc2nc3c(cnn3-c3ccc(Cl)cc3)c(=O)[nH]2)CC1,-7,-1,11*,0,4,10.0*,0,1
C=CCN=C1NC(c2cccc(Cl)c2)C(C(=O)OC)=C(C)N1C (configuration not stated),.,-2,-1,0,-4,1,.,.
CCCCCCC(=O)Nc1ccc(Br)cn1,2,-3,-1,0,8,3,.,.
COc1cc(OC)c(C(=O)Oc2ccc3c(c2)OCO3)cc1OC,9,-3,4,0,3,11*,8,3
